In ChEMBL document CHEMBL5724801, “EUbOPEN Chemogenomics Library - Multiplex” (2024):
Values joined by “and” are separate entries in the source; they are usually repeats but may differ in a detail not shown here. Equal entries are not always repeated.

Key:
Fibroblast = assay: Multiplex assay against human fibroblast; assay type: toxicity, cell-based
How it was run: (§1)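 At seeding, live cells were stained with Hoechst33342, BioTracker Green Microtubule Cytoskeleton Dye, MitoTracker Red and Annexin V Alexa Fluor 680. After compound addition they were imaged on a CQ1 microscope at 37°C and 5% CO2, and CellPathfinder machine-learning gating sorted them into Hoechst high-intensity objects or normal cells, with normal cells further split into healthy, pyknosed or fragmented nuclei and pyknosed cells into mitotic or apoptotic. Tubulin, mitochondrial-mass and membrane-permeability phenotypes are given as per cents of cells with healthy nuclei.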

U2OS = assay: Multiplex assay against U2OS; assay type: toxicity, cell-based; conditions: human; how it was run: as §1
[1] = 24 h, 10 µM, compound concentration 10 uM
[2] = 48 h, 1 µM, compound concentration 1 uM
[3] = 48 h, 10 µM, compound concentration 10 uM
[4] = 12 h, 1 µM, compound concentration 1 uM
[5] = 12 h, 10 µM, compound concentration 10 uM
[6] = 24 h, 1 µM, compound concentration 1 uM

SMILES: COc1cc(/C=C(\C#N)C(=O)Nc2nnc(C(F)(F)F)s2)ccc1OCc1ccc(C(F)(F)F)cc1C(F)(F)F
- Population Mitochondria Different-Phenotype (%) (Fibroblast; [1]): 7.5% and 5%
- Population Mitotic Cells (%) (Fibroblast; [1]): 90.91% and 76.47%
- Population Normal (%) (Fibroblast; [1]): 100%
- Population Pyknosed Nuclei (%) (Fibroblast; [1]): 16.34% and 8.06%
- Population Tubulin-Different-Phenotype (%) (Fibroblast; [1]): 10% and 18.89%
- Total Cell Count (Fibroblast; [1]): 202 and 211
- Population Apoptotic (%) (Fibroblast; [2]): 33.33% and 37.5%
- Population Fragmented Nuclei (%) (Fibroblast; [2]): 14.56% and 6.01%
- Population Healthy Nuclei (%) (Fibroblast; [2]): 78.54% and 90.56%
- Population Hoechst High Intensity Objects (%) (Fibroblast; [2]): 0%
- Population Membrane Permeable-Phenotype (%) (Fibroblast; [2]): 2.93% and 0.95%
- Population Mitochondria Different-Phenotype (%) (Fibroblast; [2]): 8.29% and 2.37%
- Population Mitotic Cells (%) (Fibroblast; [2]): 66.67% and 62.5%
- Population Normal (%) (Fibroblast; [2]): 100%
- Population Pyknosed Nuclei (%) (Fibroblast; [2]): 6.9% and 3.43%
- Population Tubulin-Different-Phenotype (%) (Fibroblast; [2]): 6.83% and 10.43%
- Total Cell Count (Fibroblast; [2]): 261 and 233
- Population Fragmented Nuclei (%) (Fibroblast; [3]): 7.11% and 8.56%
- Population Healthy Nuclei (%) (Fibroblast; [3]): 90.05% and 88.74%
- Population Hoechst High Intensity Objects (%) (Fibroblast; [3]): 0%
- Population Membrane Permeable-Phenotype (%) (Fibroblast; [3]): 1.05% and 2.03%
- Population Mitochondria Different-Phenotype (%) (Fibroblast; [3]): 10.53% and 2.54%
- Population Mitotic Cells (%) (Fibroblast; [3]): 100% and 50%
- Population Normal (%) (Fibroblast; [3]): 100%
- Population Pyknosed Nuclei (%) (Fibroblast; [3]): 2.84% and 2.7%
- Total Cell Count (Fibroblast; [3]): 211 and 222
- Population Apoptotic (%) (U2OS; [4]): 22.22% and 38.1%
- Population Fragmented Nuclei (%) (U2OS; [4]): 1.99% and 4.9%
- Population Healthy Nuclei (%) (U2OS; [4]): 89.05% and 80.42%
- Population Hoechst High Intensity Objects (%) (U2OS; [4]): 0%
- Population Membrane Permeable-Phenotype (%) (U2OS; [4]): 0.84% and 2.61%
- Population Mitochondria Different-Phenotype (%) (U2OS; [4]): 0.28% and 6.09%
- Population Mitotic Cells (%) (U2OS; [4]): 77.78% and 61.9%
- Population Normal (%) (U2OS; [4]): 100%
- Population Pyknosed Nuclei (%) (U2OS; [4]): 8.96% and 14.69%
- Population Tubulin-Different-Phenotype (%) (U2OS; [4]): 0.56% and 0%
- Total Cell Count (U2OS; [4]): 402 and 143
- Population Apoptotic (%) (U2OS; [5]): 36.59% and 47.06%
- Population Fragmented Nuclei (%) (U2OS; [5]): 1.77% and 5.29%
- Population Healthy Nuclei (%) (U2OS; [5]): 87.88% and 85.71%
- Population Hoechst High Intensity Objects (%) (U2OS; [5]): 0%
- Population Membrane Permeable-Phenotype (%) (U2OS; [5]): 0.57% and 6.17%
- Population Mitochondria Different-Phenotype (%) (U2OS; [5]): 0.29% and 3.09%
- Population Mitotic Cells (%) (U2OS; [5]): 63.41% and 52.94%
- Population Normal (%) (U2OS; [5]): 100%
- Population Pyknosed Nuclei (%) (U2OS; [5]): 10.35% and 8.99%
- Population Tubulin-Different-Phenotype (%) (U2OS; [5]): 1.72% and 0%
- Total Cell Count (U2OS; [5]): 396 and 189
- Population Apoptotic (%) (U2OS; [6]): 43.86% and 43.48%
- Population Fragmented Nuclei (%) (U2OS; [6]): 1.6% and 6.28%
- Population Healthy Nuclei (%) (U2OS; [6]): 88.24% and 81.68%
- Population Hoechst High Intensity Objects (%) (U2OS; [6]): 0%
- Population Membrane Permeable-Phenotype (%) (U2OS; [6]): 0.81% and 3.85%
- Population Mitochondria Different-Phenotype (%) (U2OS; [6]): 0% and 5.13%
- Population Mitotic Cells (%) (U2OS; [6]): 56.14% and 56.52%
- Population Normal (%) (U2OS; [6]): 100%
- Population Pyknosed Nuclei (%) (U2OS; [6]): 10.16% and 12.04%
- Population Tubulin-Different-Phenotype (%) (U2OS; [6]): 0.81% and 0.64%
- Total Cell Count (U2OS; [6]): 561 and 191
- Population Apoptotic (%) (U2OS; [1]): 52.08% and 57.69%
- Population Fragmented Nuclei (%) (U2OS; [1]): 0.74% and 3.08%
- Population Healthy Nuclei (%) (U2OS; [1]): 90.41% and 85.46%
- Population Hoechst High Intensity Objects (%) (U2OS; [1]): 0%
- Population Membrane Permeable-Phenotype (%) (U2OS; [1]): 1.43% and 7.22%
- Population Mitochondria Different-Phenotype (%) (U2OS; [1]): 0% and 1.03%
- Population Mitotic Cells (%) (U2OS; [1]): 47.92% and 42.31%
- Population Normal (%) (U2OS; [1]): 100%
- Population Pyknosed Nuclei (%) (U2OS; [1]): 8.86% and 11.45%
- Population Tubulin-Different-Phenotype (%) (U2OS; [1]): 1.43% and 0.52%
- Total Cell Count (U2OS; [1]): 542 and 227
- Population Apoptotic (%) (U2OS; [2]): 46.05% and 40.48%
- Population Fragmented Nuclei (%) (U2OS; [2]): 3.37% and 3.16%
- Population Healthy Nuclei (%) (U2OS; [2]): 89.31% and 83.54%
- Population Hoechst High Intensity Objects (%) (U2OS; [2]): 0%
- Population Membrane Permeable-Phenotype (%) (U2OS; [2]): 1.29% and 1.14%
- Population Mitochondria Different-Phenotype (%) (U2OS; [2]): 0.11% and 2.65%
- Population Mitotic Cells (%) (U2OS; [2]): 53.95% and 59.52%
- Population Normal (%) (U2OS; [2]): 100%
- Population Pyknosed Nuclei (%) (U2OS; [2]): 7.32% and 13.29%
- Population Tubulin-Different-Phenotype (%) (U2OS; [2]): 0.32% and 0%
- Population Apoptotic (%) (U2OS; [3]): 40% and 47.5%
- Population Fragmented Nuclei (%) (U2OS; [3]): 2.52% and 1.99%
- Population Healthy Nuclei (%) (U2OS; [3]): 89.1% and 88.09%
- Population Hoechst High Intensity Objects (%) (U2OS; [3]): 0%
- Population Membrane Permeable-Phenotype (%) (U2OS; [3]): 0.47% and 3.66%
- Population Mitochondria Different-Phenotype (%) (U2OS; [3]): 0% and 0.85%
- Population Mitotic Cells (%) (U2OS; [3]): 60% and 52.5%
- Population Normal (%) (U2OS; [3]): 100%
- Population Pyknosed Nuclei (%) (U2OS; [3]): 8.39% and 9.93%
- Population Tubulin-Different-Phenotype (%) (U2OS; [3]): 0.82% and 1.13%
- Total Cell Count (U2OS; [3]): 954 and 403
